In ChEMBL document CHEMBL1132964, “Selective ET(A) antagonists. 5. Discovery and structure-activity relationships of phenoxyphenylacetic acid derivatives” (J Med Chem, 2000):
Values after ≈ are worked out from the molar mass of the structure shown. Values joined by “and” are separate entries in the source; they are usually repeats but may differ in a detail not shown here. Equal entries are not always repeated. Active and inactive are the calls of the source. The rule behind the calls is not given here.

Key:
Endothelin-1 receptor = target: T1, Endothelin-1 receptor (Rattus norvegicus, UniProt P26684); assay: In vitro ability to antagonise the binding of [125I]ET1 to the rat aortic A10 cell membrane endothelin A receptor.; format: cell membranes
T1 sequence (P26684 whole entry): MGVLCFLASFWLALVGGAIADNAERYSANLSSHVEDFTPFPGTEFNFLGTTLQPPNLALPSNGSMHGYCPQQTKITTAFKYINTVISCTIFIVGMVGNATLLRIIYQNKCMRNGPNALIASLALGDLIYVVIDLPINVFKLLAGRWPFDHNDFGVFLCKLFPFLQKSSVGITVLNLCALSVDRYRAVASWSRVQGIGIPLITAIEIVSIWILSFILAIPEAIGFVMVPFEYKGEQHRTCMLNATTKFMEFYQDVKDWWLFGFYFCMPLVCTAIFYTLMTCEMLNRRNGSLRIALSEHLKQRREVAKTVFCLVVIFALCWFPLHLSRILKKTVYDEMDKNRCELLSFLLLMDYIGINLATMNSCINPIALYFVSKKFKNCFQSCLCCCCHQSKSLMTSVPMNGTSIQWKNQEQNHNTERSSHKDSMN

Rattus norvegicus = species on record: Rattus norvegicus; assay: Tested for inhibition of ET-1 induced contraction against isolated Rat aortic rings denuded of the endothelium.; format: functional, Aorta
Summary of the method: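 Endothelium-denuded rat aortic rings contracted by ET-1. Tested compound at increasing concentrations, with ET-1 dose-response curves run in its presence. Antagonism expressed as pKb from the rightward shift of the ET-1 curve. Determinations in duplicate, with 95% confidence limits.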

[1] = tested on: Endothelin receptor type A (Rattus norvegicus); assay: Inhibition of Endothelin A receptor in pithed rats 1.5 hour after oral administration at 75 uM/kg
[2] = tested on: Endothelin receptor type A (Rattus norvegicus); assay: Activity against Endothelin A receptor in pithed rats after intravenous administration at 25 umol/kg
[3] = tested on: Endothelin receptor type A (Rattus norvegicus); assay: Inhibition of Endothelin A receptor in pithed rats 3 hour after oral administration at 75 umol/kg
[4] = Maximal plasma concentration in male Sprague-Dawley rats at 10 mg/kg oral dose; format: ADME, organism-based; set-up: dose 10 mg/kg, route oral; conditions: rat
Summary of the method: (§1)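 Single 10 mg/kg oral dose to male Sprague-Dawley rats or male Beagle dogs. Plasma Cpmax (µg/mL), Tmax (h), t1/2 (h) and bioavailability (%) derived from the plasma profile.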

[5] = Oral bioavailability in rat (Sprague-Dawley) (male) (dose 10 mg/kg); format: ADME, organism-based; conditions: in vivo; summary of the method: as §1
[6] = Tested for half life in male Sprague-Dawley rats dosed at 10 mg/kg orally; format: ADME, organism-based; set-up: dose 10 mg/kg, route oral; conditions: rat, in vivo, po; summary of the method: as §1
[7] = Tested for Tmax in male Sprague-Dawley rats dosed at 10 mg/kg orally; format: ADME, organism-based; set-up: dose 10 mg/kg, route oral; conditions: rat, in vivo, po; summary of the method: as §1
[8] = Measured solubility; format: ADME, organism-based, Rattus norvegicus
[9] = Tested for Tmax in male Beagle dogs dosed at 10 mg/kg orally; format: ADME, organism-based, Canis lupus familiaris; set-up: dose 10 mg/kg, route oral; conditions: dog, in vivo, po; summary of the method: as §1
[10] = Tested for bioavailability in male Beagle dogs dosed at 10 mg/kg orally; format: ADME, organism-based, Canis lupus familiaris; conditions: dog, in vivo, po, read-out: Bioavailabiility; summary of the method: as §1
[11] = Maximal plasma concentration in male Beagle dogs at 10 mg/kg oral dose; format: ADME, organism-based, Canis lupus familiaris; set-up: dose 10 mg/kg, route oral; conditions: dog; summary of the method: as §1
[12] = Tested for half life in male Beagle dogs dosed at 10 mg/kg orally; format: ADME, organism-based, Canis lupus familiaris; set-up: dose 10 mg/kg, route oral; conditions: dog, in vivo, po; summary of the method: as §1

Structure (SMILES): N#Cc1ccc(OCc2ccsc2)cc1OC(C(=O)O)c1ccccc1 (centres undefined)
- IC50 (Endothelin-1 receptor): 70 nM
- pKb (Rattus norvegicus): 7.24

Structure (SMILES): COc1cc(COc2ccc(C#N)c(OC(C(=O)O)c3ccccc3C)c2)cc(OC)c1OC (centres undefined)
- IC50 (Endothelin-1 receptor): > 3000 nM

Structure (SMILES): Cc1ccccc1C(Oc1cc(OCc2ccc3ocnc3c2)ccc1C#N)C(=O)O (centres undefined)
- IC50 (Endothelin-1 receptor): 75 nM

Structure (SMILES): Cc1ccccc1C(Oc1cc(OCc2ccncc2)ccc1C#N)C(=O)O (centres undefined)
- IC50 (Endothelin-1 receptor): 9 nM
- pKb (Rattus norvegicus): 7.6

Structure (SMILES): Cc1ccccc1C(Oc1cc(OCc2ccc3c(c2)OCCO3)ccc1C#N)C(=O)O (centres undefined)
- IC50 (Endothelin-1 receptor): 1500 nM

Structure (SMILES): N#Cc1ccc(OCc2ccncc2)cc1OC(C(=O)O)c1ccccc1Cl (centres undefined)
- Activity [1]: 2.7 µM/kg
- Activity [2]: 46.8 µM/kg
- IC50 (Endothelin-1 receptor): 6 nM
- Activity [3]: 1.7 µM/kg
- pKb (Rattus norvegicus): 7.7

Structure (SMILES): N#Cc1ccc(OCc2ccsc2)cc1OC(C(=O)O)c1cccc(Cl)c1 (centres undefined)
- IC50 (Endothelin-1 receptor): 98 nM

Structure (SMILES): Cc1ccccc1C(Oc1cc(OCc2ccsc2)ccc1C#N)C(=O)O (centres undefined)
- IC50 (Endothelin-1 receptor): 20 nM
- pKb (Rattus norvegicus): 7.9

Structure (SMILES): Cc1ccccc1C(Oc1cc(OCc2cncs2)ccc1C#N)C(=O)O (centres undefined)
- IC50 (Endothelin-1 receptor): 30 nM

Structure (SMILES): COc1ccccc1C(Oc1cc(OCc2ccsc2)ccc1C#N)C(=O)O (centres undefined)
- IC50 (Endothelin-1 receptor): 529 nM

Structure (SMILES): Cc1ccccc1C(Oc1cc(OCc2ccncc2)ccc1C#N)C(=O)[O-].[Na+] (centres undefined)
- Cmax [4]: 290 ng/mL
- IC50 (Endothelin-1 receptor): 5 nM
- bioavailability [5]: 9%
- half-life [6]: 0.2 h
- Tmax [7]: 2 h

Structure (SMILES): Cc1ccccc1C(Oc1cc(OCc2c(C)cccc2C)ccc1C#N)C(=O)O (centres undefined)
- IC50 (Endothelin-1 receptor): 857 nM

Structure (SMILES): N#Cc1ccc(OCc2ccsc2)cc1OC(C(=O)O)c1ccccc1Cl (centres undefined)
- Cmax [4]: 62000 ng/mL
- IC50 (Endothelin-1 receptor): 17 nM
- bioavailability [5]: 129%
- half-life [6]: 5 h
- solubility [8]: 1190 µg/mL (≈ 2.98 mM)
- Tmax [7]: 0.5 h
- pKb (Rattus norvegicus): 7.76

Structure (SMILES): Cc1ccccc1C(Oc1cc(OCc2ccc3c(c2)OCO3)ccc1C#N)C(=O)O (centres undefined) [listing 1 of 2 here]
- Activity [1]: 26 µM/kg and 34 µM/kg
- Activity [2]: 23 µM/kg and 45 µM/kg

Structure (SMILES): N#Cc1ccc(OCc2ccsc2)cc1OC(C(=O)O)c1ccccc1C(F)(F)F (centres undefined)
- IC50 (Endothelin-1 receptor): 53 nM

Structure (SMILES): Cc1ccccc1C(Oc1cc(OCc2ccsn2)ccc1C#N)C(=O)O (centres undefined)
- IC50 (Endothelin-1 receptor): 220 nM

Structure (SMILES): Cc1ccccc1C(Oc1cc(OCc2cccnc2)ccc1C#N)C(=O)O (centres undefined)
- IC50 (Endothelin-1 receptor): 30 nM

Structure (SMILES): N#Cc1ccc(OCc2ccsc2)cc1OC(C(=O)O)c1ccccc1Br (centres undefined)
- IC50 (Endothelin-1 receptor): 51 nM

Structure (SMILES): N#Cc1ccc(OCc2ccnnc2)cc1OC(C(=O)O)c1ccccc1Cl (centres undefined)
- IC50 (Endothelin-1 receptor): 44 nM

Structure (SMILES): Cc1ccccc1C(Oc1cc(OCc2ccc3c(c2)OCO3)ccc1C#N)C(=O)[O-].[Na+] (centres undefined)
- Tmax [9]: 0.5 h
- Cmax [4]: 5900 ng/mL
- IC50 (Endothelin-1 receptor): 7 nM
- bioavailability [5]: 84%
- bioavailability [10]: 89%
- half-life [6]: 2.8 h
- solubility [8]: > 20000 µg/mL
- Cmax [11]: 30100 ng/mL
- Tmax [7]: 1 h
- pKb (Rattus norvegicus): 8.1
- half-life [12]: 7.4 h

Structure (SMILES): N#Cc1ccc(OCc2ccc3c(c2)OCO3)cc1OC(C(=O)O)c1ccccc1Cl (centres undefined)
- Activity [1]: 19 µM/kg
- Activity [2]: 13.8 µM/kg
- Cmax [4]: 22000 ng/mL
- IC50 (Endothelin-1 receptor): 14 nM
- bioavailability [5]: 76%
- half-life [6]: 6.3 h
- solubility [8]: 1680 µg/mL (≈ 3.84 mM)
- Tmax [7]: 1 h
- Activity [3]: 10 µM/kg
- pKb (Rattus norvegicus): 8

Structure (SMILES): Cc1ccccc1[C@H](Oc1cc(OCc2ccncc2)ccc1C#N)C(=O)O
- IC50 (Endothelin-1 receptor): 5 nM
- pKb (Rattus norvegicus): 8.3

Structure (SMILES): Cc1ccccc1C(Oc1cc(OCc2ccnc(F)c2)ccc1C#N)C(=O)O (centres undefined)
- IC50 (Endothelin-1 receptor): 23 nM

Structure (SMILES): N#Cc1ccc(OCc2ccsc2)cc1OC(C(=O)O)c1ccccc1F (centres undefined)
- IC50 (Endothelin-1 receptor): 22 nM

Structure (SMILES): Cc1ccccc1[C@H](Oc1cc(OCc2ccc3c(c2)OCO3)ccc1C#N)C(=O)O
- IC50 (Endothelin-1 receptor): 6 nM

Structure (SMILES): Cc1ccccc1C(Oc1cc(OCc2ccccn2)ccc1C#N)C(=O)O (centres undefined)
- IC50 (Endothelin-1 receptor): > 3000 nM

Structure (SMILES): Cc1ccccc1C(Oc1cc(OCc2ccccc2)ccc1C#N)C(=O)O (centres undefined)
- IC50 (Endothelin-1 receptor): 49 nM

Structure (SMILES): N#Cc1ccc(OCc2ccncc2)cc1OC(C(=O)O)c1ccsc1 (centres undefined)
- IC50 (Endothelin-1 receptor): 630 nM

Structure (SMILES): N#Cc1ccc(OCc2ccsc2)cc1OC(C(=O)O)c1ccc(Cl)cc1 (centres undefined)
- IC50 (Endothelin-1 receptor): 504 nM

Structure (SMILES): N#Cc1ccc(OCc2ccc3c(c2)OCO3)cc1OC(C(=O)O)c1ccccc1C(F)(F)F (centres undefined)
- Activity [2]: 9 µM/kg
- IC50 (Endothelin-1 receptor): 16 nM
- pKb (Rattus norvegicus): 7.4

Structure (SMILES): Cc1ccccc1C(Oc1cc(OCc2ccc3c(c2)OCO3)ccc1C#N)C(=O)O (centres undefined) [listing 2 of 2 here]
- IC50 (Endothelin-1 receptor): 12 nM
- pKb (Rattus norvegicus): 7.9

Structure (SMILES): Cc1ccccc1C(Oc1cc(OCc2ccoc2)ccc1C#N)C(=O)O (centres undefined)
- IC50 (Endothelin-1 receptor): 68 nM

Structure (SMILES): N#Cc1ccc(OCc2ccc3ncoc3c2)cc1OC(C(=O)O)c1ccccc1Cl (centres undefined)
- IC50 (Endothelin-1 receptor): 9 nM
- pKb (Rattus norvegicus): 7.5

Structure (SMILES): N#Cc1ccc(OCc2ccc3c(c2)OCO3)cc1OC(C(=O)O)c1ccccc1 (centres undefined)
- Activity [2]: 7.6 µM/kg
- IC50 (Endothelin-1 receptor): 41 nM
- pKb (Rattus norvegicus): 7.4

Structure (SMILES): N#Cc1ccc(OCc2ccsc2)cc1OC(C(=O)O)c1ccoc1 (centres undefined)
- IC50 (Endothelin-1 receptor): 2850 nM

Structure (SMILES): Cc1ccccc1C(Oc1cc(OCc2ccc3ncoc3c2)ccc1C#N)C(=O)O (centres undefined)
- Activity [1]: inactive
- Activity [2]: 63 µM/kg
- IC50 (Endothelin-1 receptor): 6 nM
- Activity [3]: 3.1 µM/kg
- pKb (Rattus norvegicus): 7.8
